# Screens (PubChem BioAssay)
# Only some compounds are listed: those with a hit (about 4% of all), similar ones and a draw of the others.
# TAAR1 antag: human TAAR1 antagonism; Q96RJ0; CHO RD-HGA16 TAAR1, Fluo-8 calcium fluorescence, antagonist; inhibition, % at 3 µM; 1.5% of 360,000 active;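 active = inhibition above a per-plate cutoff, the mean inhibition of test compounds on that plate plus 3 SD, cut at about 49% in these data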;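 also: 0% = DMSO plus EC80 beta-PEA response and 100% = DMSO alone without agonist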
#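 Test system: CHO RD-HGA16 cells bearing hTAAR1 | Reagent: β-PEA, EC80 | Compound dosing: 3 µM, single point | Schedule: Dye loading 75 min at 37 °C, then 30 min room temperature | Signal: Calcium fluorescence with Fluo-8 | Evaluation: Percent inhibition of PEA-evoked calcium signal, max/basal emission ratio | Control set: DMSO-only wells and EC80 β-PEA-stimulated wells | Repeats: Singlicate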
# TAAR1 ag: human TAAR1 agonism. CHO RD-HGA16 TAAR1, Fluo-8 calcium fluorescence; vehicle wells 0%, saturating PEA agonist 100%. activation, % at 3 µM. 0.99% of 360,000 active. Q96RJ0;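 active = activation above the mean activation of all test compounds in the run plus 3 SD, cut at about 38% in these data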
#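 Test system: RD-HGA16 (CHO) cells co-expressing Gα16 and hTAAR1; dosing: one-point dosing at 3 µM (nominal); timing: 17-24 h seeding, 75 min 37 °C dye, 30 min RT; signal: kinetic Fluo-8 calcium fluorescence; read-out basis: % activation relative to PEA EC100 response; controls: DMSO and PEA EC100; replicates: n 1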
# OX1R antag-1: OX1R (human) antagonism. O43613. OX1R-expressing cells, FRET antagonist read-out. inhibition, % at 6.6 µM. 1.8% of 330,000 active; in the data active = inhibition mostly above about 38%, no sharp cut-off; inactive = mostly below about 40%;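 also: 0% = agonist challenge alone and 100% = reference antagonist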
# Target sequence (O43613 whole entry, looked up): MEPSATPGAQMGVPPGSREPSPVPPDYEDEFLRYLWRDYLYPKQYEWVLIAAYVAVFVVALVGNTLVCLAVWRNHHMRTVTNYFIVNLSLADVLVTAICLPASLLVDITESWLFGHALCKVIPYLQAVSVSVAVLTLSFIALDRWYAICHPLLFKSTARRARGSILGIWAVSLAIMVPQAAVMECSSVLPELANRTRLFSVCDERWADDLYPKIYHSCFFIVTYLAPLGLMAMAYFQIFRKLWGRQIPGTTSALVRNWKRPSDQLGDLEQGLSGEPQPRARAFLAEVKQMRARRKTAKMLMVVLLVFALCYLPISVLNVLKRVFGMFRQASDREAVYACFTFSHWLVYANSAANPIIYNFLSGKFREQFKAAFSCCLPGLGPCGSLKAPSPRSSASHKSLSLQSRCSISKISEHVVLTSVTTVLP
# CHO parental Ca: counter-screen: ATP calcium response change in parental CHO cells; parental CHO-K1, ATP-induced calcium, Fluo-8 fluorescence; inhibition, % at 5.6 µM; 0.63% of 330,000 active; AID 463079;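 active = inhibition above that plate's mean sample inhibition plus 3 SD, cut at about 26% in these data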;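 also: 0% = ATP-challenged DMSO wells and 100% = DMSO wells without ATP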
#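 test system = CHO parental line | reagent = ATP stimulus | measured by = intracellular calcium via Fluo-8 no-wash fluorescent dye | control set = ATP and no-ATP DMSO wells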
# NTR1 agonist: activates human neurotensin receptor 1; P30989; activation, % at 20 µM; 0.17% of 330,000 active; NTR1-U2OS beta-arrestin-GFP spot imaging, agonist mode;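 active = activation at or above 40% of the spot to cytoplasm intensity ratio, with at least 20 cells analyzed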;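 also: 0% = DMSO without peptide and 100% = 100 nM NTR1 peptide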
# OX1R antag-2: human HCRTR1 antagonism; CHO/OX1R cells, Fluo-8 calcium fluorescence, orexin A; inhibition, % at 5 µM; 0.43% of 330,000 active; O43613;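 active = inhibition above its plate's threshold, mean inhibition of all tested compounds on the plate plus 3 SD, cut at about 37% in these data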;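 also: 0% = orexin A challenge wells and 100% = SB-334867-A antagonist wells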
# Active calls of the source: *; / = no result given.
SMILES,TAAR1 antag,TAAR1 ag,OX1R antag-1,CHO parental Ca,NTR1 agonist,OX1R antag-2
O=c1[nH]cnc2ncc(-c3ccc(O)cc3)nc12,-17,4,60*,-9,0,1
CCn1c2ccccc2c2nc3cc(OC)c(OC)cc3nc21,1,11,27,-11,4,-3
CSCC[C@H](NC(=O)[C@H](Cc1ccccc1)n1c(=O)[nH]c2ccccc2c1=O)C(=O)N1CCC(C(=O)O)CC1,-6,0,11,0,-1,-9
O=S(=O)(c1ccccc1)N1CCCc2nc(-c3ccccc3)ccc21,13,2,/,/,/,/
COc1ccc(N2CCN(CCNC(=O)Nc3ccc(C)c(Cl)c3)CC2)cc1,38,27,-4,-2,1,-19
CC(=O)N1c2ccc(S(=O)(=O)NCCC(=O)Nc3ccc(C)c(F)c3)cc2CC1C (stereo not drawn),-7,0,6,-25,4,-21
COc1cc(-c2cc(NC=O)c3ncc(-c4ccccc4)n3c2)cc(OC)c1OC,63*,13,/,/,/,/
CCOc1ccccc1C(=O)Nc1cccc2cccnc12,-20,4,44*,-18,10,10
O=C(NNC(=S)Nc1ccccc1)c1cc(-c2cccnc2)nc2ccccc12,21,7,25,-24,2,-34
Cc1ccc(NC(=S)N(CCCN2CCCC2)Cc2cccn2Cc2ccc(Cl)cc2)cc1Cl,-39,11,7,-16,13,-6
O=C(COC(=O)c1cc(S(=O)(=O)Nc2ccccc2Cl)ccc1O)Nc1ccc(F)c(F)c1F,10,5,34*,-6,1,16
CCOC(=O)c1cc2c(=O)n3cccc(C)c3nc2n(CCOC)c1=NC(C)=O,6,2,19,-22,2,-20
O=C(Cc1ccc(NC(=O)C2CCCN(C(=O)c3ccccc3)C2)cc1)Nc1cccc(C(=O)N2CCCCC2)c1 (stereo not drawn),-39,2,/,/,/,/
O=C(CN1C(=O)C2C3C=CC(C3)C2C1=O)OCC(=O)c1ccc([N+](=O)[O-])cc1 (stereo not drawn),1,-2,58*,2,0,-16
CC(C)(C)C(=O)Nc1cc(NC(=O)C(C)(C)C)cc(C(=O)NNC(=O)c2ccncc2)c1,-6,4,-9,-5,0,-14
CCCCCCCCCC(=O)NNC(=O)c1c(O)c2ccccc2n(CC)c1=O,4,5,14,-20,7,-20
O=[N+]([O-])c1cccc(N=NN(CCO)c2cccc([N+](=O)[O-])c2)c1,51*,8,57,10,9,-8
Cc1cc(C(=O)OCC(=O)Nc2cccc(S(=O)(=O)N(C)C)c2)c2ccccc2n1,-34,4,39,-9,0,-20
Cc1cccnc1C(c1ccc(F)cc1)N(C)C(=O)C1CCN(CCOc2ccc(Cl)cc2Cl)CC1 (stereo not drawn),11,8,/,/,/,/
Cc1cc(C)cc(N(C(C)C(=O)N2CCCC2)S(C)(=O)=O)c1 (stereo not drawn),-1,9,2,3,3,-9
CCOC(=O)c1cc(C(=O)NC(C)c2ccccc2)c(C)[nH]c1=O (stereo not drawn),11,0,18,-13,0,-27
COc1cc(-c2cc(NC(C)=O)c3ncc(-c4ccccc4)n3c2)cc(OC)c1OC,49*,3,/,/,/,/
Cc1ccccc1NS(=O)(=O)c1ccc(NC(=O)CSCc2ccc(Br)cc2)cc1,28,25,23,31*,16,15
COc1ccc(CCNC(=O)c2ccc(CNS(=O)(=O)c3ccc(C(C)(C)C)cc3)cc2)cc1OC,56*,15,26,-5,2,4
CCN(CC)c1ccc2c(C)c(Cl)c(=O)oc2c1,14,7,16,-19,1,-22
SMILES,TAAR1 antag,TAAR1 ag,OX1R antag-1,CHO parental Ca,NTR1 agonist,OX1R antag-2
COc1ccc2c(c1)c(-c1csc(N)n1)c(C)n2C,10,-1,46*,-5,2,1
COc1ccc(CN(C)C(=O)c2ccncc2)c(OC)c1,-13,1,8,7,1,15
COc1ccc(OCCOC(=O)c2[nH]c(C)c(C(C)=O)c2C)cc1,8,6,38,45*,-2,-2
Cc1cc(C)c2c(=O)n(CC(=O)NCCCN3CCOCC3)sc2n1,/,/,10,-8,4,-11
Cc1cc(N/N=C/c2ccccc2)nc(N)n1,9,41*,21,-6,0,-4
OCCCNc1cc(-c2ccnc(Nc3cccc(Cl)c3)n2)ccn1,80*,17,29,-24,28,-11
O=C(Nc1ccc(-c2csc(Nc3cccc(C(F)(F)F)c3)n2)cc1)c1ccccc1,15,0,17,-3,12,-14
CC(C)c1ccc(C2=C(O)c3ccccc3C(=O)C2=O)cc1,-9,0,57,-4,0,-7
COC(=O)c1ccc(CSc2nc3ccccc3c(=O)n2Cc2ccco2)o1,60*,7,15,37*,4,50*
O=C(O)CCC(=O)Nc1ccc(Oc2ncnc3cc(Cl)ccc23)nc1,-32,2,-3,-9,-1,-7
O=C(CCN1CCN(Cc2ccccc2)CC1)Nc1ccc(OCc2ccccc2)cc1,-8,19,16,36*,0,13
CCOc1cc(/C=N/Nc2nnc(C)n2N)ccc1O,-13,4,61*,-6,2,-15
COc1ccc(-n2nc([N+](=O)[O-])c(=NCCc3ccc(Cl)cc3)n2O)cc1,15,1,19,-24,2,-15
COc1cccc(Nc2nc(C(N)Cc3ccccc3)cs2)n1 (stereo not drawn),29,52*,/,/,/,/
